Compounds with a hit are over-represented: about 1.6% of the library has one in this group of screens.
ADAM10 inh = inhibitors of human ADAM10. 0.62% of 370,000 active. recombinant ADAM10, EDANS/DABCYL FRET peptide cleavage, 3 h. inhibition, % at 7 µM;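 active = inhibition above a per-campaign cutoff equal to the mean of compounds falling between control-based bounds plus 3 SD, cut at about 20% in these data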;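 also: 0% = DMSO wells while the 100% control is not disclosed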
DDE Tn6 FP inh = disrupts Tn6 cyclic peptide binding to fibrin D-Dimer-E complex; P02675; Fibrin DD(E) TRITC-Tn6 fluorescence polarization displacement; inhibition, % at 8.3 µM; 0.21% of 370,000 active; AID 720509;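 active = inhibition above a per-campaign cutoff: mean of compounds within control limits plus 3 SD, cut at about 15% in these data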;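 also: 0% = median of all compound wells on the plate and 100% = blocking peptide control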
Target sequence (P02675 whole entry, looked up): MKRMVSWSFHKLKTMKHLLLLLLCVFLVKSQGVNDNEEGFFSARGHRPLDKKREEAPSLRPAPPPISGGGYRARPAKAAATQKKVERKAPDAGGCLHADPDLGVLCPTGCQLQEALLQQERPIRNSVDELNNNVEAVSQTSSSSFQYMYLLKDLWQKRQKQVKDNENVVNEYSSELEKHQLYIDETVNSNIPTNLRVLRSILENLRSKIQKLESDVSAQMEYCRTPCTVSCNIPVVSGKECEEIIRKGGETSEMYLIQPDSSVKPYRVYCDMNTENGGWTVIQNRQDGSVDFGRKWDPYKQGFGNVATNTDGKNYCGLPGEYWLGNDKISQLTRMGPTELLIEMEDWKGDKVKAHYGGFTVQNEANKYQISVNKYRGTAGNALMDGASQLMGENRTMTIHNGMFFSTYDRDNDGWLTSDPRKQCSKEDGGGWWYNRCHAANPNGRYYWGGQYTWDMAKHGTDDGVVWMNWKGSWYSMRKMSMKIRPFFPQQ
MT1-MMP act inh = inhibitors of human MT1-MMP activation. P50281. HT1080 RFP-PRO-GFP cells, GFP/RFP ratio fluorescence, overnight; percent of plate control window, DMSO zero. GFP/RFP ratio change, % at 20 µM. 0.061% of 360,000 active;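 active = GFP/RFP ratio change of at least 30% with cell ATP level not reduced by more than half and red fluorescence within 50% of control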
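Compound: 20 µM single dose, 1% DMSO / System: HT1080 RFP-PRO-GFP cells / Controls: DMSO and RFP-L50D-GFP cell wells / Read-out basis: GFP/RFP fluorescence ratio / Schedule: overnight compound exposure at 37 °C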
ADAM17 inh = ADAM17 inhibition, QFRET primary screen; recombinant ADAM17, EDANS/DABCYL FRET peptide cleavage; P78536; inhibition, % at 6.95 µM; 0.83% of 370,000 active;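 active = inhibition above the mean of compounds lying between control limits plus 3 SD, set per campaign, cut at about 8.5% in these data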;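 also: 0% = DMSO-only wells as the low control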
DDE Tn7 FP inh = DD(E)-Tn7 binding inhibition, primary FP screen; P02675; FP displacement of FITC-Tn7 peptide from fibrin DD(E); 0% = median of compound wells per plate; inhibition, % at 8.3 µM; 0.13% of 370,000 active;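 active = inhibition above the mean of compounds falling within the control limits plus 3 SD of them, cut at about 14% in these data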;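 also: 0% = plate median of compound wells and 100% = 10 µM Aha-Tn7 peptide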
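system = human fibrin DD(E) protein | quantity = DD(E) 2 µM final | medium = Tris/NaCl/CaCl2 buffer, pH 7.8 | also added = labelled Tn7 tracer, 0.1 µM | compound dosing = single point at 8.3 µM | timing = compound with protein 10 min, then 3 h after probe, room temperature | signal = FP measurement | benchmarks = Aha-Tn7 high control | repeats = one replicate per compound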
ADAM10 confirm = human ADAM10 inhibition, confirmation. shares compounds with ADAM10 inh. ADAM10 QFRET peptide cleavage, EDANS fluorescence. inhibition, % at 6.95 µM. 1% of 2,100 active. AID 743208;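 active = inhibition above about 20% chosen separately for each screening run, limit read from the data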;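 also: 0% = DMSO wells and 100% = marimastat wells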
ADAM17 ctr = inhibits human ADAM17 in ADAM10 exosite counter-screen; ADAM17 QFRET peptide cleavage, EDANS fluorescence; shares compounds with ADAM10 inh; 0.5% of 2,100 active; inhibition, % at 6.95 µM; AID 743214;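 active = mean triplicate inhibition above the solvent-only control wells' mean plus 3 SD, cut at about 12% in these data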;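 also: 0% = DMSO wells and 100% = marimastat wells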
An asterisk follows results filed as active.

For COC(=O)C1=C(C)N(Cc2ccc(Cl)cc2)C(=S)NC1c1cccc(OC)c1 (configuration not stated) the results were ADAM10 inh 22*, DDE Tn6 FP inh 3, ADAM17 inh 7, DDE Tn7 FP inh 1, ADAM10 confirm 4 and ADAM17 ctr 2.
For O=C(CCc1ccccc1)N[C@H]1[C@H](OCc2ccccc2)CCC[C@@]12C(=O)N(Cc1ccccc1)c1ccccc12 the results were ADAM10 inh 6, DDE Tn6 FP inh -3, ADAM17 inh 3 and DDE Tn7 FP inh 4.
Screening O=C(NC1CCCCN(Cc2cccc(F)c2)C1=O)c1ccc2ccccc2c1 (configuration not stated) returned ADAM10 inh 4, DDE Tn6 FP inh 3, ADAM17 inh 3 and DDE Tn7 FP inh 4.
`Cc1ccc[n+](CC(=O)/C=C2\N(C)c3ccccc3C2(C)C)c1` gave ADAM10 inh 12, DDE Tn6 FP inh -3, MT1-MMP act inh -5, ADAM17 inh 4 and DDE Tn7 FP inh -3.
COc1ccc(OCC(=O)Nc2c3c(nn2C(C)(C)C)CS(=O)(=O)C3)cc1 was read as ADAM10 inh -4, DDE Tn6 FP inh 5, MT1-MMP act inh 1, ADAM17 inh -3 and DDE Tn7 FP inh 1.
For Cc1ccc(NS(=O)(=O)c2ccc(OCC(=O)Nc3cccc([N+](=O)[O-])c3)c(C)c2)cc1 the results were ADAM10 inh 23*, DDE Tn6 FP inh 6, MT1-MMP act inh 2, ADAM17 inh 3, DDE Tn7 FP inh 2, ADAM10 confirm 7 and ADAM17 ctr 3.
Screening COc1ccc(Cl)cc1NC(=O)CN(C)C(=O)CN1C(=O)NC(C)(c2ccc3ccccc3c2)C1=O (configuration not stated) returned ADAM10 inh 27*, DDE Tn6 FP inh -2, MT1-MMP act inh 9, ADAM17 inh 5, DDE Tn7 FP inh -7, ADAM10 confirm 2 and ADAM17 ctr 0.
`CCCN(CCC)C(=S)NC(=O)c1ccc(-c2ccccc2)cc1` gave ADAM10 inh 24*, DDE Tn6 FP inh 1, MT1-MMP act inh 3, ADAM17 inh 5, DDE Tn7 FP inh -4, ADAM10 confirm 3 and ADAM17 ctr 1.
For O=C(Nc1cc(Cl)ccc1O)c1cc2n(n1)C(C(F)(F)F)CC(c1ccc3c(c1)OCO3)N2 (configuration not stated) the results were ADAM10 inh 29*, DDE Tn6 FP inh -6, MT1-MMP act inh -12, ADAM17 inh 8, DDE Tn7 FP inh 2, ADAM10 confirm 6 and ADAM17 ctr 2.
COc1ccc(N(CC(O)Cn2cnc3ccccc32)S(=O)(=O)c2ccc(C)cc2)cc1 (configuration not stated) was read as ADAM10 inh 22*, DDE Tn6 FP inh -4, MT1-MMP act inh -3, ADAM17 inh 8, DDE Tn7 FP inh -8, ADAM10 confirm 2 and ADAM17 ctr 0.
For CC(O)(c1cccc(F)c1)c1nc(-c2csc3ccccc23)cs1 (configuration not stated) the results were ADAM10 inh 23*, DDE Tn6 FP inh -3, MT1-MMP act inh -1, ADAM17 inh 6, DDE Tn7 FP inh 1, ADAM10 confirm 8 and ADAM17 ctr 3.
`COc1ccc(C(=O)N/N=C/c2ccc(OC)c(COc3ccccc3)c2)cc1` gave ADAM10 inh 71*, DDE Tn6 FP inh -8, MT1-MMP act inh 1, ADAM17 inh 1, DDE Tn7 FP inh -4, ADAM10 confirm 12 and ADAM17 ctr 4.
Cc1cc(S(=O)(=O)N(Cc2ccc(C(C)C)cc2)CC2CCCO2)ccc1-n1cnnn1 (configuration not stated) was read as ADAM10 inh 24*, DDE Tn6 FP inh 7, MT1-MMP act inh -3, ADAM17 inh 5, DDE Tn7 FP inh 11, ADAM10 confirm 5 and ADAM17 ctr 1.
CCCNS(=O)(=O)c1ccc(Oc2ncc(C(F)(F)F)cc2Cl)cc1 was read as ADAM10 inh 8, DDE Tn6 FP inh -5, MT1-MMP act inh 3, ADAM17 inh 5 and DDE Tn7 FP inh 7.
`Cc1cc(C)nc(N(C#N)CCOc2ccc(Cl)cc2)n1` gave ADAM10 inh 2, DDE Tn6 FP inh -7, MT1-MMP act inh -6, ADAM17 inh -2 and DDE Tn7 FP inh 2.
For COCCCNC(=O)C[C@H]1C[C@@]2(C(=O)OC)C(=C[C@H](C(C)C)O[C@@H]2C2CC2)N(Cc2ccc3c(c2)OCO3)C1=O the results were ADAM10 inh 3, DDE Tn6 FP inh -5, ADAM17 inh 1 and DDE Tn7 FP inh 1.
`Cc1cc(NC(=O)C(C)SCC(=O)Nc2nnc(CC(C)C)s2)no1` (configuration not stated) gave ADAM10 inh 82*, DDE Tn6 FP inh 2, MT1-MMP act inh 3, ADAM17 inh 1, DDE Tn7 FP inh 0, ADAM10 confirm 1 and ADAM17 ctr 0.
For COc1ccc(C2(c3ccc(OC)cc3)NC(=O)N(CC(=O)Nc3ccc(OC(F)F)cc3)C2=O)cc1 the results were ADAM10 inh 31*, DDE Tn6 FP inh -1, MT1-MMP act inh -1, ADAM17 inh 6, DDE Tn7 FP inh 2, ADAM10 confirm 9 and ADAM17 ctr 2.
For Cc1ccc(Cl)cc1N1CCN(C(=O)c2ccc(CS(=O)Cc3ccc(Cl)cc3)o2)CC1 (configuration not stated) the results were ADAM10 inh 23*, DDE Tn6 FP inh -16, MT1-MMP act inh 3, ADAM17 inh 3, DDE Tn7 FP inh 0, ADAM10 confirm 3 and ADAM17 ctr 2.
`CC(C)C(=O)OCC(=O)Nc1ccc(N=Nc2ccccc2)cc1` gave ADAM10 inh 25*, DDE Tn6 FP inh 4, MT1-MMP act inh 13, ADAM17 inh 7, DDE Tn7 FP inh 2, ADAM10 confirm 0 and ADAM17 ctr 1.
Screening C[C@H]1[C@@H](OC(=O)NC2CCCCC2)CC[C@@]23CCCN2C(=O)CCC[C@@H]13 returned ADAM10 inh -5, DDE Tn6 FP inh 3, ADAM17 inh 0 and DDE Tn7 FP inh -11.
For CCc1cc(Cn2nc(-c3ccccc3)cc2C(=O)NCCOC)on1 the results were ADAM10 inh 2, DDE Tn6 FP inh -5, MT1-MMP act inh 3, ADAM17 inh -1 and DDE Tn7 FP inh -1.
For CC(C)C[C@H](NC(=O)c1[nH]cnc1C(=O)N[C@@H](C)C(=O)OC(C)(C)C)C(=O)OCc1ccccc1 the results were ADAM10 inh 21*, DDE Tn6 FP inh -6, MT1-MMP act inh -6, ADAM17 inh 12*, DDE Tn7 FP inh 3, ADAM10 confirm 4 and ADAM17 ctr 1.
Screening COC(=O)[C@]12C[C@H](CC(=O)NCCc3ccccc3OC)C(=O)N(Cc3ccc(Cl)cc3Cl)C1=C[C@H](C1CCCC1)O[C@@H]2C returned ADAM10 inh 2, DDE Tn6 FP inh 5, ADAM17 inh -1 and DDE Tn7 FP inh 1.
Screening CC(C)C[C@H](NC(=O)c1[nH]cnc1C(=O)Nc1ccc(CNC(=O)OC(C)(C)C)cc1)C(=O)OC(C)(C)C returned ADAM10 inh 25*, DDE Tn6 FP inh -12, MT1-MMP act inh -22, ADAM17 inh 9.1*, DDE Tn7 FP inh 2, ADAM10 confirm 25* and ADAM17 ctr 6.

Screening results from PubChem BioAssay.
